Reference: ChEMBL document CHEMBL4011643, “Triaryl Benzimidazoles as a New Class of Antibacterial Agents against Resistant Pathogenic Microorganisms” (J Med Chem, 2017)
Values after ≈ are worked out from the molar mass of the structure shown.

Legend:
Enterococcus faecalis [1] = assay: Antibacterial activity against vancomycin-resistant Enterococcus faecalis NCTC 12201 after 20 hrs by broth microdilution method; format: functional; details: NCTC 12201, 20 h
How it was run: (§1)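 Broth microdilution in Tryptic Soy Broth; growth read as OD600 after 20 h. MIC taken as the lowest drug concentration giving OD600 below 0.1. Run in triplicate.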

Enterococcus faecium = assay: Antibacterial activity against vancomycin-resistant Enterococcus faecium NCTC 12204 after 20 hrs by broth microdilution method; format: functional; details: NCTC 12204, 20 h; how it was run: as §1
Staphylococcus aureus [2] = assay: Antibacterial activity against methicillin-resistant Staphylococcus aureus MRSA252 after 20 hrs by broth microdilution method; format: functional; details: MRSA252, 20 h; how it was run: as §1
[3] = Cytotoxicity against human HeLa cells assessed as cell viability at 25 uM after 24 hrs by MTT assay; format: cell-based; details: read-out: Activity
How it was run: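 HeLa cells, 10000 per well, were grown at 37 °C in 5% CO2 and allowed to settle for 24 h. Compound was then added in triplicate for 24 h of continuous exposure. Viability was read by MTT colorimetry, with absorbance at 570 nm.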

Staphylococcus aureus [4] = assay: Antibacterial activity against methicillin-sensitive Staphylococcus aureus ATCC 9144 after 20 hrs by broth microdilution method; format: functional; details: ATCC 9144, 20 h
How it was run: (§2)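 Broth microdilution in Tryptic Soy Broth, done in triplicate. Growth was read as OD600 after 20 h. MIC is the lowest drug concentration giving OD600 below 0.1.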

Enterococcus faecalis [5] = assay: Antibacterial activity against vancomycin-sensitive Enterococcus faecalis NCTC 775 after 20 hrs by broth microdilution method; format: functional; details: NCTC 775, 20 h; how it was run: as §2
Staphylococcus aureus [6] = assay: Antibacterial activity against methicillin-resistant Staphylococcus aureus EMRSA-15 after 20 hrs by broth microdilution method; format: functional; details: EMRSA-15, 20 h; how it was run: as §1

## Cc1nc2ccc(-c3cccc(-c4ccc(-n5c(C)nc6cc(C(=O)NCCCN(C)C)ccc65)nc4)c3)cc2[nH]1
Enterococcus faecalis [1]
  MIC: 64 µg/mL (≈ 118 µM)
Enterococcus faecium
  MIC: 64 µg/mL (≈ 118 µM)
Staphylococcus aureus [2]
  MIC: > 128 µg/mL
[3]
  viability at 24 h, 25 µM: 62%
Staphylococcus aureus [4]
  MIC: > 128 µg/mL
Enterococcus faecalis [5]
  MIC: 64 µg/mL (≈ 118 µM)
Staphylococcus aureus [6]
  MIC: > 128 µg/mL

## Cc1nc2ccc(C(=O)Nc3cccc(-c4ccc(-n5c(C)nc6cc(C(=O)NCCCN7CCCC7)ccc65)nc4)c3)cc2[nH]1
Enterococcus faecalis [1]
  MIC: > 128 µg/mL
Staphylococcus aureus [6]
  MIC: > 128 µg/mL
